The record followed here is ChEMBL document CHEMBL1124187, “Nucleosides. 150. Synthesis and some biological properties of 5-monofluoromethyl, 5-difluoromethyl, and 5-trifluoromethyl derivatives of 2'-deoxyuridine and 2'-deoxy-2'-fluoro-beta-D-arabinofuranosyluracil” (1988).

Bounds are passed on as bounds.

For assay [1], the system named is HL-60. As to the kind of experiment: Growth inhibition against HL-60 after 24 hours incubation period. The format is functional. To be noted: Homo sapiens, HL-60, 24 h; read-out: ID50 (the source's name). An outline of the steps: (§1)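 HL-60 cell growth inhibition; ID50 derived from six concentrations of each nucleoside using the median-effect equation and plot.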

The test system of a further assay is Human alphaherpesvirus 1. As to the kind of experiment: Effective dose required for antiherpes activity against HSV-1(F) strain. The format is functional. As to conditions: read-out: ED50 (the source's name).
In assay [2] the test system is HL-60. The experiment in a line: Growth inhibition against HL-60 after 48 hours incubation period. The format is functional. To be noted: Homo sapiens, HL-60, 48 h; read-out: ID50 (the source's name). In a few lines:
as §1

In a further assay the test system is Human alphaherpesvirus 2. As to the kind of experiment: Effective dose required for antiherpes activity against HSV-2(G) strain. To be noted: read-out: ED50 (the source's name). The format is functional.
For assay [3], the system named is HL-60. The experiment in a line: Growth inhibition against HL-60 after 72 hours incubation period. The format is functional. To be noted: Homo sapiens, HL-60, 72 h; read-out: ID50 (the source's name). In a few lines:
as §1

In assay [4] the target is Thymidylate synthase (Mus musculus) (UniProt P07607). The experiment in a line: The compound was tested for inhibition of thymidylate synthase (TS) in L1210 cells. The format is cell-based. In a few lines: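 In situ thymidylate synthase activity in intact L1210 cells, measured as tritium released from [5-3H]UDR. Reported as ID50.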
Chain of Thymidylate synthase (Mus musculus) (P07607 whole entry, looked up): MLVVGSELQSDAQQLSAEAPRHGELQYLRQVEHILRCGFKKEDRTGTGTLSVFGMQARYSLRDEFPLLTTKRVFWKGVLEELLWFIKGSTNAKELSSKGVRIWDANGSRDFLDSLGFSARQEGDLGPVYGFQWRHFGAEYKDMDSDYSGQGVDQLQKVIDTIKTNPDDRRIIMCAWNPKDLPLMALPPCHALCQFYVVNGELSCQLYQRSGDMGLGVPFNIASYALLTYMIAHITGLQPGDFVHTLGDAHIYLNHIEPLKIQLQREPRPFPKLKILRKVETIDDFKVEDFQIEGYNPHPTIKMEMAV
The subject of assay [5] is HL-60. The experiment in a line: The compound was tested for [3H]TdR incorporation into DNA in HL-60 cells. The format is functional. To be noted: Homo sapiens, HL-60, 30 min; read-out: ID50 (the source's name). In a few lines:
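HL-60 cells labelled with [methyl-3H]TDR (1 µCi, 0.02 µM) for 30 min, then label incorporated into DNA measured. ID50 derived from six nucleoside concentrations using the median-effect equation and plot.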

A further assay is filed under the species Homo sapiens. As to the kind of experiment: Growth inhibition against HL-60 after 24 hr incubation period. The format is functional. An outline of the steps:
as §1

As for `O=c1[nH]c(=O)n([C@@H]2O[C@H](CO)[C@@H](O)[C@@H]2F)cc1CO`, the IC50 was over 5000 µM with HL-60 [1], 1160 µM with HL-60 [2] and 1920 µM in the assay on HL-60 [3]. In addition, the results for the EC50 with Human alphaherpesvirus 1 and in the assay with Human alphaherpesvirus 2 were 2 µM and 5.5 µM, respectively. The compound also yielded an ID50 in assay [4] of over 1000 µM.
For `CC(=O)OC[C@H]1O[C@@H](n2cc(C)c(=O)[nH]c2=O)[C@@H](F)[C@@H]1OC(C)=O`, the IC50 in the assay with HL-60 [1] is over 1000 µM; in the assay with HL-60 [2], 209 µM; in the assay on HL-60 [3], 119 µM. The EC50 is 0.44 µM in the assay on Human alphaherpesvirus 1 and 1.23 µM in the assay on Human alphaherpesvirus 2.
`Cc1cn([C@@H]2O[C@H](CO)[C@@H](O)[C@@H]2F)c(=O)[nH]c1=O` [5-METHYL-2'-FLUOROARAURACIL]: the IC50 with HL-60 [1] is 136 µM; with HL-60 [2], 51 µM; with HL-60 [5], 20 µM; in the assay on HL-60 [3], 25 µM. Besides, the EC50 in the assay on Human alphaherpesvirus 1 and in the assay with Human alphaherpesvirus 2 was 0.07 µM in each case. The ID50 in assay [4] is over 1000 µM.
As to `O=c1[nH]c(=O)n([C@@H]2O[C@H](CO)[C@@H](O)[C@@H]2F)cc1CF`, the IC50 with HL-60 [1] is 995 µM; with HL-60 [2], 202 µM; with HL-60 [5], 189 µM; with HL-60 [3], 119 µM. Also, the values for the EC50 in the assay with Human alphaherpesvirus 1 and with Human alphaherpesvirus 2 were 0.68 µM and 0.8 µM, respectively. In addition, the ID50 in assay [4] is over 1000 µM.
In assay [4], `O=c1[nH]c(=O)n([C@H]2C[C@H](O)[C@@H](CO)O2)cc1CO` registered an ID50 of over 1000 µM.
Take `CC(=O)OC[C@H]1O[C@@H](n2cc(C(F)(F)F)c(=O)[nH]c2=O)[C@@H](F)[C@@H]1OC(C)=O`: the IC50 with HL-60 [1] came out at 54 µM; in the assay with HL-60 [2] it was 62 µM; with HL-60 [3] it was 65 µM. Besides, the EC50 in the assay on Human alphaherpesvirus 1 and with Human alphaherpesvirus 2 was 1.3 µM in each case.
As for `O=Cc1cn([C@@H]2O[C@H](CO)[C@@H](O)[C@@H]2F)c(=O)[nH]c1=O`, the ID50 in assay [4] is over 1000 µM.
Regarding `O=c1[nH]c(=O)n([C@@H]2O[C@H](CO)[C@@H](O)[C@@H]2F)cc1C(F)F`, the IC50 in the assay on HL-60 [1] is 97 µM; in the assay with HL-60 [2], 12 µM; in the assay with HL-60 [5], over 1000 µM; in the assay on HL-60 [3], 6.6 µM. The figures for the EC50 with Human alphaherpesvirus 1 and with Human alphaherpesvirus 2 were 0.34 µM and 1.04 µM, respectively. This compound also registered an ID50 in assay [4] of 56 µM.
Take `O=c1[nH]c(=O)n([C@H]2C[C@H](O)[C@@H](CO)O2)cc1CF`: the IC50 in the assay on HL-60 [1] was 178 µM; in the assay with HL-60 [2] it was over 1000 µM; in the assay on HL-60 [5], 18.6 µM; with HL-60 [3], over 1000 µM. For the same compound, the EC50 in the assay with Human alphaherpesvirus 1 and with Human alphaherpesvirus 2 was over 100 µM each time. Also, in assay [4], the ID50 was found to be 11 µM.
On to `CC(=O)OC[C@H]1O[C@@H](n2cc(C(F)F)c(=O)[nH]c2=O)C[C@@H]1OC(C)=O`, for which the IC50 in the assay on HL-60 [1] turned out to be 83 µM; in the assay on HL-60 [2], 14 µM; with HL-60 [3], 14 µM. Also, the EC50 with Human alphaherpesvirus 1 came to 17 µM; in the assay with Human alphaherpesvirus 2 it was 25.1 µM.
As for `CC(=O)OC[C@H]1O[C@@H](n2cc(CF)c(=O)[nH]c2=O)[C@@H](F)[C@@H]1OC(C)=O`, the IC50 was determined as 860 µM in the assay with HL-60 [1], 500 µM with HL-60 [2] and 312 µM in the assay on HL-60 [3]. The EC50 in the assay with Human alphaherpesvirus 1 came to 2.43 µM; in the assay with Human alphaherpesvirus 2, 5.19 µM.
As to `CC(=O)OC[C@H]1O[C@@H](n2cc(CF)c(=O)[nH]c2=O)C[C@@H]1OC(C)=O`, the IC50 was determined as 3470 µM in the assay on HL-60 [1], 976 µM with HL-60 [2] and 324 µM in the assay with HL-60 [3]. Besides, the EC50 in the assay with Human alphaherpesvirus 1 and with Human alphaherpesvirus 2 was over 100 µM throughout.
With `O=c1[nH]c(=O)n([C@H]2C[C@H](O)[C@@H](CO)O2)cc1C(F)F`, the IC50 in the assay on HL-60 [1] was determined as 4 µM; in the assay on HL-60 [2] it was 1.25 µM; in the assay on HL-60 [5] it was 5.1 µM; in the assay with HL-60 [3], 0.12 µM. Also, the results for the EC50 in the assay with Human alphaherpesvirus 1 and in the assay on Human alphaherpesvirus 2 were 0.8 µM and 1.17 µM, respectively. Besides, the ID50 in assay [4] is 0.063 µM.
Consider `CC(=O)OC[C@H]1O[C@@H](n2cc(C(F)F)c(=O)[nH]c2=O)[C@@H](F)[C@@H]1OC(C)=O`, for which the EC50 was determined as 0.71 µM in the assay with Human alphaherpesvirus 1 and 2.16 µM in the assay with Human alphaherpesvirus 2. The ID50 in the assay filed under Homo sapiens worked out at 257 µM. In addition, the IC50 in the assay on HL-60 [2] amounted to 83 µM; with HL-60 [3], 40 µM.
Turning to `Cc1cn([C@H]2C[C@H](O)[C@@H](CO)O2)c(=O)[nH]c1=O` [DOXRIBTIMINE], the IC50 was 901 µM in the assay on HL-60 [1], 461 µM in the assay with HL-60 [2], 0.61 µM in the assay with HL-60 [5] and 336 µM in the assay with HL-60 [3]. Further, the EC50 in the assay with Human alphaherpesvirus 1 and in the assay on Human alphaherpesvirus 2 was over 1000 µM each time. Moreover, in assay [4], the ID50 turned out to be 75 µM.
With `O=c1[nH]c(=O)n([C@@H]2O[C@H](CO)[C@@H](O)[C@@H]2F)cc1C(F)(F)F`, the IC50 was 304 µM in the assay on HL-60 [1], 29 µM in the assay with HL-60 [2], over 1000 µM in the assay with HL-60 [5] and 17 µM in the assay with HL-60 [3]. For the same compound, the EC50 in the assay with Human alphaherpesvirus 1 turned out to be 0.83 µM; in the assay on Human alphaherpesvirus 2 it was 1.7 µM. In assay [4], this compound registered an ID50 of 14 µM.
For `CC(=O)OC[C@H]1O[C@@H](n2cc(C(F)(F)F)c(=O)[nH]c2=O)C[C@@H]1OC(C)=O`, the IC50 in the assay with HL-60 [1] came out at 501 µM; with HL-60 [2], 19 µM; with HL-60 [3], 8.5 µM. The EC50 came to 4.7 µM in the assay with Human alphaherpesvirus 1 and 16.3 µM in the assay on Human alphaherpesvirus 2.
For the compound `O=c1[nH]c(=O)n([C@H]2C[C@H](O)[C@@H](CO)O2)cc1C(F)(F)F` [TRIFLURIDINE], the IC50 in the assay with HL-60 [1] was found to be 1.5 µM; in the assay on HL-60 [2] it was 1.7 µM; with HL-60 [5], 14 µM; with HL-60 [3], 0.14 µM. In addition, the EC50 in the assay on Human alphaherpesvirus 1 is 0.77 µM; in the assay with Human alphaherpesvirus 2 it was 1.88 µM. The same compound displayed an ID50 in assay [4] of 0.035 µM.
